{"source": "ChEMBL document CHEMBL4265991", "proteins": {"B1": {"name": "Inosine-5'-monophosphate dehydrogenase (Cryptococcus neoformans var. neoformans serotype D (strain JEC21 /ATCC MYA-565) (Filobasidiella neoformans)), Q5KP44 (protein)", "chain": "MADTNPNAPPRSDSLLNPADALKYLEEYPRGDGLSLQELMDSRKNGGLTYNDFLVLPGHISFPASDVSLQSRATKNIVLNTPFLSSPMDTVTEDRMAIALALHGGLGIIHHNCSAEEQAAMVRRVKKYENGFITDPLCLGPDATVGDVLEIKAKFGFCGVPITETGAPNSKLLGIVTGRDVQFQDAETPIKSVMTTEVVTGSSPITLEKANSLLRETKKGKLPIVDSNGHLVSLVARSDLLKNQNYPYASKVPESKQLYCGAAIGTRPGDKDRLKLLAEAGLDVVVLDSSQGDSVYQIEFIKWIKQTYPKIEIIAGNVVTREQAAQLIAAGADGLRIGMGSGSICITQEVMAVGRPQGTAVYAVAEFASRFGIPCIADGGIGNIGHIAKALALGASAVMMGGLLAGTTESPGEYFYHEGKRVKVYRGMGSIEAMEHTQRGSASGKRSILNLDNAATARYFSEADAVKVAQGVSGDVADKGSINKFVPYLFTGLQHSFQDAGVKSVSELHSCARSGSLRFELRTASAQLEGGVHGLNSYTKRLFA"}}, "key": {"[1]": {"substrate": "COc1c(C)c2c(c(O)c1C/C=C(\\C)CCC(=O)O)C(=O)OC2", "details": "Cryptococcus neoformans; 0.039 uM"}, "[2]": {"compound": "O=S1(=O)C=C(Sc2nnc(-c3ccccc3)o2)c2ccccc21", "assay": "(§1) Inhibition of recombinant Cryptococcus neoformans His-tagged IMPDH expressed in Escherichia coli BL21 (DE3) at 10 uM assessed as Km for substrate using IMP as fixed substrate at 500 uM and NAD as second substrate with varying concentrations of 31.25 to 1300 uM (reference value: 257.5 +/- 23 microM)", "method_in_brief": "(§2)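 Recombinant C. neoformans IMPDH, 100 nM final, reaction started by adding enzyme. NADH production monitored at 340 nm. Inhibitor series ran from 20 to 0.31 µM; MPA tested at 312 to 39 nM. Km and Vmax fitted to the Michaelis–Menten equation; inhibition type taken from shifts in Km and Vmax.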"}, "[3]": {"compound": "COc1ccccc1-c1nnc(SC2=CS(=O)(=O)c3ccccc32)o1", "assay": "as §1", "method_in_brief": "as §2"}, "[4]": {"compound": "O=S1(=O)C=C(Sc2nnc(-c3ccccc3)o2)c2ccccc21", "assay": "(§3) Inhibition of recombinant Cryptococcus neoformans His-tagged IMPDH expressed in Escherichia coli BL21 (DE3) at 2.5 uM assessed as Vmax for substrate using NAD as fixed substrate at 700 uM and IMP as second substrate with varying concentrations of 25 to 800 uM (reference value: 1.5 microM/min)", "method_in_brief": "as §2"}, "[5]": {"compound": "COc1ccccc1-c1nnc(SC2=CS(=O)(=O)c3ccccc32)o1", "assay": "as §3", "method_in_brief": "as §2"}, "[6]": {"substrate": "COc1c(C)c2c(c(O)c1C/C=C(\\C)CCC(=O)O)C(=O)OC2", "details": "Cryptococcus neoformans; 0.039 uM", "remark": "listed apart in the source"}, "[7]": {"compound": "O=S1(=O)C=C(Sc2nnc(-c3ccccc3)o2)c2ccccc21", "assay": "Inhibition of recombinant Cryptococcus neoformans His-tagged IMPDH expressed in Escherichia coli BL21 (DE3) at 0.3 uM assessed as Kcat for substrate using IMP as fixed substrate at 500 uM and NAD as second substrate with varying concentrations of 31.25 to 1300 uM (reference value: 1.5 /s)"}, "[8]": {"substrate": "COc1c(C)c2c(c(O)c1C/C=C(\\C)CCC(=O)O)C(=O)OC2", "details": "Cryptococcus neoformans; 0.039 uM", "remark": "listed apart in the source"}, "[9]": {"compound": "O=S1(=O)C=C(Sc2nnc(-c3ccccc3)o2)c2ccccc21", "assay": "(§4) Inhibition of recombinant Cryptococcus neoformans His-tagged IMPDH expressed in Escherichia coli BL21 (DE3) at 10 uM assessed as Vmax for substrate using NAD as fixed substrate at 700 uM and IMP as second substrate with varying concentrations of 25 to 800 uM (reference value: 1.5 microM/min)", "method_in_brief": "as §2"}, "[10]": {"compound": "COc1ccccc1-c1nnc(SC2=CS(=O)(=O)c3ccccc32)o1", "assay": "as §4", "method_in_brief": "as §2"}, "[11]": {"compound": "O=S1(=O)C=C(Sc2nnc(-c3ccccc3)o2)c2ccccc21", "assay": "(§5) Inhibition of recombinant Cryptococcus neoformans His-tagged IMPDH expressed in Escherichia coli BL21 (DE3) at 0.3 uM assessed as Vmax for substrate using IMP as fixed substrate at 500 uM and NAD as second substrate with varying concentrations of 31.25 to 1300 uM (reference value: 1.5 microM/min)", "method_in_brief": "as §2"}, "[12]": {"compound": "COc1ccccc1-c1nnc(SC2=CS(=O)(=O)c3ccccc32)o1", "assay": "as §5", "method_in_brief": "as §2"}, "[13]": {"substrate": "COc1c(C)c2c(c(O)c1C/C=C(\\C)CCC(=O)O)C(=O)OC2", "details": "Cryptococcus neoformans; 0.156 uM"}, "[14]": {"substrate": "COc1c(C)c2c(c(O)c1C/C=C(\\C)CCC(=O)O)C(=O)OC2", "details": "Cryptococcus neoformans; 0.078 uM"}, "[15]": {"compound": "O=S1(=O)C=C(Sc2nnc(-c3ccccc3)o2)c2ccccc21", "assay": "(§6) Inhibition of recombinant Cryptococcus neoformans His-tagged IMPDH expressed in Escherichia coli BL21 (DE3) at 10 uM assessed as Km for substrate using NAD as fixed substrate at 700 uM and IMP as second substrate with varying concentrations of 25 to 800 uM (reference value: 257.5 +/- 23 microM)", "method_in_brief": "as §2"}, "[16]": {"compound": "COc1ccccc1-c1nnc(SC2=CS(=O)(=O)c3ccccc32)o1", "assay": "as §6", "method_in_brief": "as §2"}, "[17]": {"substrate": "COc1c(C)c2c(c(O)c1C/C=C(\\C)CCC(=O)O)C(=O)OC2", "details": "Cryptococcus neoformans; 0.078 uM", "remark": "listed apart in the source"}, "[18]": {"substrate": "COc1c(C)c2c(c(O)c1C/C=C(\\C)CCC(=O)O)C(=O)OC2", "details": "Cryptococcus neoformans; 0.156 uM", "remark": "listed apart in the source"}, "[19]": {"substrate": "COc1c(C)c2c(c(O)c1C/C=C(\\C)CCC(=O)O)C(=O)OC2", "details": "Cryptococcus neoformans; 0.039 uM", "remark": "listed apart in the source"}, "[20]": {"compound": "O=S1(=O)C=C(Sc2nnc(-c3ccccc3)o2)c2ccccc21", "assay": "(§7) Inhibition of recombinant Cryptococcus neoformans His-tagged IMPDH expressed in Escherichia coli BL21 (DE3) at 2.5 uM assessed as Km for substrate using IMP as fixed substrate at 500 uM and NAD as second substrate with varying concentrations of 31.25 to 1300 uM (reference value: 257.5 +/- 23 microM)", "method_in_brief": "as §2"}, "[21]": {"compound": "COc1ccccc1-c1nnc(SC2=CS(=O)(=O)c3ccccc32)o1", "assay": "as §7", "method_in_brief": "as §2"}, "[22]": {"substrate": "COc1c(C)c2c(c(O)c1C/C=C(\\C)CCC(=O)O)C(=O)OC2", "details": "Cryptococcus neoformans; 0.078 uM", "remark": "listed apart in the source"}, "[23]": {"substrate": "COc1c(C)c2c(c(O)c1C/C=C(\\C)CCC(=O)O)C(=O)OC2", "details": "Cryptococcus neoformans; 0.078 uM", "remark": "listed apart in the source"}, "[24]": {"compound": "O=S1(=O)C=C(Sc2nnc(-c3ccccc3)o2)c2ccccc21", "assay": "(§8) Inhibition of recombinant Cryptococcus neoformans His-tagged IMPDH expressed in Escherichia coli BL21 (DE3) at 2.5 uM assessed as Vmax for substrate using IMP as fixed substrate at 500 uM and NAD as second substrate with varying concentrations of 31.25 to 1300 uM (reference value: 1.5 microM/min)", "method_in_brief": "as §2"}, "[25]": {"compound": "COc1ccccc1-c1nnc(SC2=CS(=O)(=O)c3ccccc32)o1", "assay": "as §8", "method_in_brief": "as §2"}, "[26]": {"compound": "O=S1(=O)C=C(Sc2nnc(-c3ccccc3)o2)c2ccccc21", "assay": "(§9) Inhibition of recombinant Cryptococcus neoformans His-tagged IMPDH expressed in Escherichia coli BL21 (DE3) at 2.5 uM assessed as Km for substrate using NAD as fixed substrate at 700 uM and IMP as second substrate with varying concentrations of 25 to 800 uM (reference value: 257.5 +/- 23 microM)", "method_in_brief": "as §2"}, "[27]": {"compound": "COc1ccccc1-c1nnc(SC2=CS(=O)(=O)c3ccccc32)o1", "assay": "as §9", "method_in_brief": "as §2"}}}
{"protein": "B1", "values": [{"measurement": "Vmax", "setting": "[1]", "result": 0.9, "unit": "µM/min"}, {"measurement": "Km", "setting": "[2]", "result": 386, "unit": "µM"}, {"measurement": "Km", "setting": "[3]", "result": 355, "unit": "µM"}, {"measurement": "Vmax", "setting": "[4]", "result": 0.9, "unit": "µM/min"}, {"measurement": "Vmax", "setting": "[5]", "result": 1, "unit": "µM/min"}, {"measurement": "kcat", "setting": "[6]", "result": 0.9, "unit": "s⁻¹"}, {"measurement": "kcat", "setting": "[7]", "result": 1.5, "unit": "s⁻¹"}, {"measurement": "Km", "setting": "[8]", "result": 200, "unit": "µM"}, {"measurement": "Vmax", "setting": "[9]", "result": 0.6, "unit": "µM/min"}, {"measurement": "Vmax", "setting": "[10]", "result": 0.7, "unit": "µM/min"}, {"measurement": "Vmax", "setting": "[11]", "result": 1.5, "unit": "µM/min"}, {"measurement": "Vmax", "setting": "[12]", "result": 1.5, "unit": "µM/min"}, {"measurement": "Vmax", "setting": "[13]", "result": 0.26, "unit": "µM/min"}, {"measurement": "Vmax", "setting": "[14]", "result": 0.6, "unit": "µM/min"}, {"measurement": "Km", "setting": "[15]", "result": 316, "unit": "µM"}, {"measurement": "Km", "setting": "[16]", "result": 258, "unit": "µM"}, {"measurement": "kcat", "setting": "[17]", "result": 0.6, "unit": "s⁻¹"}, {"measurement": "kcat", "setting": "[18]", "result": 0.25, "unit": "s⁻¹"}, {"measurement": "kcat", "setting": "[19]", "result": 1.1, "unit": "s⁻¹"}, {"measurement": "Km", "setting": "[20]", "result": 336, "unit": "µM"}, {"measurement": "Km", "setting": "[21]", "result": 358, "unit": "µM"}, {"measurement": "Km", "setting": "[22]", "result": 137, "unit": "µM"}, {"measurement": "Km", "setting": "[23]", "result": 53, "unit": "µM"}, {"measurement": "Vmax", "setting": "[24]", "result": 1.3, "unit": "µM/min"}, {"measurement": "Vmax", "setting": "[25]", "result": 1.5, "unit": "µM/min"}, {"measurement": "Km", "setting": "[26]", "result": 187, "unit": "µM"}, {"measurement": "Km", "setting": "[27]", "result": 165, "unit": "µM"}]}
